ABCB1 inh – inhibitors of human ABCB1 transporter, ABCG2 counter-screen; CCRF-Adr cells, JC-1 efflux, flow cytometry; inhibition, % at 6.6 µM; 0.067% of 190,000 active; AID 1326; in the data active means inhibition above about 40%;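 further: 0% = vehicle and 100% = reference inhibitor; higher value means more JC-1 retained so stronger ABCB1 efflux block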
PMI act – activators of human phosphomannose isomerase. activation factor at 20 µM. P34949. 0.005% of 190,000 active. AID 1214. purified human PMI, coupled resazurin fluorescence, 20 min; stronger effect = higher value; 1 = vehicle control, 0 substrate-free wells;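 active means activation factor of 2 or more at 20 µM, relative to plate controls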
Target sequence (P34949 whole entry, looked up): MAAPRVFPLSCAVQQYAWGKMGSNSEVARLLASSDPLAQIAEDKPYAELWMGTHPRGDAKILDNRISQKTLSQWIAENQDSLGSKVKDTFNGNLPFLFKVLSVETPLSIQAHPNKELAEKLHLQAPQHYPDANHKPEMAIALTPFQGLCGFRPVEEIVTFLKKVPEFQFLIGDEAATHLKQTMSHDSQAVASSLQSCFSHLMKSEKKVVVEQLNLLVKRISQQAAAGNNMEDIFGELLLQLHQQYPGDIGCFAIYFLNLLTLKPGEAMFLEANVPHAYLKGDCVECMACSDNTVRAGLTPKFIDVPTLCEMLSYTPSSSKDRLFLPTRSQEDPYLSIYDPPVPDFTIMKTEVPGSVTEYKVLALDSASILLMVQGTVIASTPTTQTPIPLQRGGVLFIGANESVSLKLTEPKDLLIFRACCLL
PMI act satM6P – PMI (human) activation, high substrate | P34949 | 0.34% of 190,000 active | coupled PMI enzyme assay, resazurin fluorescence, 20 min; stronger effect = higher value; 1 = untreated enzyme, 0 = substrate-free blank | activation factor at 20 µM | AID 1216;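 active means activation factor of 2 or more at 20 µM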
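assay system = human phosphomannose isomerase with PGI, G6PDH, diaphorase coupling enzymes | quantity = 15 ng/mL PMI | incubation = enzyme reaction with compound 20 min at room temperature | medium = HEPES pH 7.4 buffer with MgCl2 and Tween-20 | compound dosing = one concentration, 20 µM, in 1% DMSO | measured by = Diaphorase-driven resazurin-to-resorufin fluorescence, excitation 544, emission 590 nm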
KCC2 mod – modulates chloride dependent transport by human KCC2. Q9H2X9. KCC2 cells, thallium flux FluoZin-2 fluorescence. B-score of Tl+ flux slope (higher = more flux/activation; lower = inhibition) at 10 µM. 2.2% of 190,000 active. AID 1456;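 active means thallium flux slope and its plate-corrected score both differing from the plate sample mean at a set confidence after two filtering rounds, in either direction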;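 further: slope of fluorescence scaled to starting intensity during 10 to 20 s after thallium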
ABCG2 inh – blocks JC-1 efflux by human ABCG2 transporter; Q9UNQ0; IgMXP3 cells, flow cytometry; inhibition, % at 6.6 µM; 0.1% of 190,000 active; AID 1325;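 active means inhibition above 80%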;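 further: 0% = DMSO and 100% = nicardipine control wells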
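Measure – % inhibition of efflux relative to nicardipine and DMSO · Test system – ABCG2 IgMXP3 and barcoded ABCB1 CCRF-Adr cell mix · Control set – nicardipine as high control, DMSO as low control · Compound – one concentration, 6.6 µM final · Signal – flow cytometry of retained JC-1 fluorescence · Timing – 10 min exposure at 25 °C with rotation, no wash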
ROMK primary – modulators of human ROMK potassium channel; Tet-inducible ROMK, thallium flux fluorescence; actives lie on both sides; B-score at 10 µM; 2% of 130,000 active;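 active means signal ratio slope over the read window, or its plate-corrected B-score, at least 3 SD from the plate mean, either direction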;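 further: B-score of the F/F0 ratio slope over 7 to 12 s after thallium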
ROMK retest – retested hit modulating human ROMK potassium channel; shares compounds with ROMK primary; ROMK thallium flux, fluorescence ratio; stronger effect = lower value; normalized thallium flux (F/F0 slope) at 10 µM; 54% of 3,000 active; AID 1917;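 active means Flux at 10 µM at least 3 SD below or above vehicle control mean in one or both replicates; inconclusive means no clear call, values can overlap the other calls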
* hit, by the source's call. Sampled rows, rich in hits. Any-hit rate of the full collection: about 3.3%.

`COCCn1c(C)cc(C(=O)CSc2ccc(NC(C)=O)cc2)c1C` gave ABCB1 inh 0, PMI act 1, PMI act satM6P 0.9, KCC2 mod 1.2, ABCG2 inh 0 and ROMK primary 2.1.
For O=C(O)c1cccc(N/N=C/c2cc(Br)cc(Br)c2O)c1 the results were ABCB1 inh 0, PMI act 1.5, PMI act satM6P 1.8, KCC2 mod -3.3, ABCG2 inh -1 and ROMK primary -0.0062.
Screening COc1cc([N+](=O)[O-])ccc1N/C=C/C(=O)c1cccs1 returned ABCB1 inh 1, PMI act 0.9, PMI act satM6P 1, KCC2 mod -1.2, ABCG2 inh 7 and ROMK retest 0.053*.
`O=[N+]([O-])c1c(Nc2ccccn2)cc(Cl)c2nonc12` gave KCC2 mod -1.9, ROMK primary -8.6* and ROMK retest 0.043*.
`CC(C)[C@@H]1CC[C@@H](C)C[C@H]1OC(=O)C[n+]1cc(-c2ccc(Cl)cc2)n2c1CCCCC2` gave KCC2 mod -2.1 and ROMK retest 0.035*.
`O=C(O)c1cn(C2CC2)c2cc(N3CCN(S(=O)(=O)c4ccc5c(c4)OCCO5)CC3)c(F)cc2c1=O` gave ABCB1 inh 2, PMI act 0.8, PMI act satM6P 0.9, KCC2 mod -1.8, ABCG2 inh 5 and ROMK primary 0.37.
Screening CNC(=O)c1[nH]cnc1C(=O)Nc1ccc(OC)cc1 returned KCC2 mod 0.17, ROMK primary 3.4* and ROMK retest 0.087.
Screening COc1ccc(CCn2c(NN)nc3c2c(=O)[nH]c(=O)n3C)cc1 returned KCC2 mod 0.2, ROMK primary 4.8* and ROMK retest inconclusive.
For C1CN(c2nc3nonc3nc2N2C[C@H]3CC[C@H]2C3)CCS1 the results were ABCB1 inh -1, PMI act 1.1, PMI act satM6P 1.1, KCC2 mod 1.4, ABCG2 inh -4, ROMK primary 1.4* and ROMK retest 0.075.
For O=C(Nc1ccccc1Cl)C1CCN(Cc2cnn(-c3ccccc3)c2-n2cccc2)CC1 the results were ABCB1 inh 7, PMI act 1, PMI act satM6P 1, ABCG2 inh 25, ROMK primary -3.2* and ROMK retest 0.054*.
COc1ccc(C(=O)c2no[n+]([O-])c2C(=O)c2ccc(OC)cc2)cc1 was read as ABCB1 inh 0, PMI act 1, PMI act satM6P 1, KCC2 mod -0.39, ABCG2 inh 0 and ROMK retest inconclusive.
Screening Cc1ccc(C(=O)N(C)CC(=O)Nc2ccc(F)c(F)c2F)o1 returned ABCB1 inh 0, PMI act 1, PMI act satM6P 0.9, KCC2 mod 1.1, ABCG2 inh 15 and ROMK primary -1.
Screening Cc1ccc(-n2[nH]c(C)c(/C=N/NC(=O)c3ccc([N+](=O)[O-])cc3)c2=O)c(C)c1 returned ABCB1 inh 0, PMI act 1.1, PMI act satM6P 1.3, KCC2 mod -1.1, ABCG2 inh 2 and ROMK primary -1.
COc1ccc(C(=O)Nc2ncc3c(n2)CC(c2ccco2)CC3=O)cc1 (configuration not stated) was read as ABCB1 inh 2, PMI act 1, PMI act satM6P 0.8, KCC2 mod 0.21, ABCG2 inh 8, ROMK primary -6.5* and ROMK retest 0.073.
`O=C(NCc1cccs1)c1cc(-c2ccccc2)nc2ccccc12` gave ABCB1 inh 1, PMI act 0.9, PMI act satM6P 1, KCC2 mod 0.65, ABCG2 inh 23 and ROMK primary -1.7.
`CCC(CC)NCc1ccc2c(c1)c1ccccc1n2CC` gave ABCB1 inh 1, PMI act 0.7, PMI act satM6P 1.1, KCC2 mod 1.3, ABCG2 inh 9 and ROMK primary -1.4.
`CCC1CCCCN1S(=O)(=O)c1ccc(S(=O)(=O)N(Cc2cccs2)C2CC2)cc1` (configuration not stated) gave ABCB1 inh 2, PMI act 0.9, PMI act satM6P 0.9, KCC2 mod -0.098, ABCG2 inh 3 and ROMK retest inconclusive.
For COc1ccc(-c2cc(C3CCN(C(=O)OC(C)(C)C)CC3)[nH]n2)cc1 the results were ABCB1 inh 1, PMI act 0.9, PMI act satM6P 0.9, KCC2 mod 0.55, ABCG2 inh 4 and ROMK primary 1.
CCOc1ncccc1C(=O)OCC(=O)c1ccccc1 was read as ABCB1 inh 1, PMI act 1, PMI act satM6P 1.1, KCC2 mod 0.92, ABCG2 inh 34 and ROMK primary 0.61.
For Cc1cc2c(c(=O)n1C)C(Cc1ccccc1)C(C#N)=C(N)O2 (configuration not stated) the results were ABCB1 inh 2, PMI act 0.9, PMI act satM6P 1, KCC2 mod 0.29, ABCG2 inh 12 and ROMK primary -0.13.
CCn1c(O)c(/C=N/N=C2CCCCC2)c2cc(C3=NNC(=O)CC3)ccc21 was read as KCC2 mod -1.2 and ROMK retest 0.067*.
Cc1nc(NC(=O)c2cccnc2)ccc1Br was read as ABCB1 inh 0, PMI act 0.9, PMI act satM6P 1, KCC2 mod 0.13, ABCG2 inh 3 and ROMK retest 0.079.
`COc1ccc([C@H]2[C@H](C(=O)OC(C)(C)C)N3N=Cc4ccccc4C3C23C(=O)c2ccccc2C3=O)c(OC)c1` (some centres not stated) gave ABCB1 inh 2, PMI act 1.2, PMI act satM6P 0.7, KCC2 mod -3.6, ABCG2 inh 8 and ROMK retest 0.06*.
